From ChEMBL document CHEMBL1121813, “Dihydrochalcone sweeteners. A study of the atypical temporal phenomena” (1981)

Experiments:
Type in all cases: functional
Homo sapiens [1] = organism: Homo sapiens; test: Sweet character at a concentration of 54 ppm (mean value)
Homo sapiens [2] = organism: Homo sapiens; test: Experimentally determined perceived intensity of compound at a concentration of 54 ppm (mean value)
Procedure, shortened: (§1)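 Trained human sensory panel of judges tasted aqueous solutions of the compound. Samples had to be ≥95 weight % pure (HPLC, proton titration, Karl Fischer), non-mutagenic in five Salmonella typhimurium strains with and without microsomal activation, and non-toxic in a single-oral-dose mouse test. Perceived intensity (Ip) was read from time–intensity curves at 4- or 6-s intervals and averaged. Outliers at the 95% level were rejected by t-value. Values reported as mean (2Sm).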

Homo sapiens [3] = organism: Homo sapiens; test: Percentage of judgments reporting an aftertaste at a concentration of 54 ppm and character thereof
Homo sapiens [4] = organism: Homo sapiens; test: Intensity calculated on a weight basis relative to an 85500 ppm sucrose solution at a concentration of 54 ppm (mean value)
Procedure, shortened: (§2)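 Trained human panel tasted aqueous solutions of purity-checked (≥95 weight percent) compounds cleared for mutagenicity and mouse oral toxicity. Weight-basis intensity I_w = perceived intensity × (85500 ppm sucrose / compound concentration in ppm). The mean is reported with 2S_m limits; data deviating excessively at 95% confidence were rejected by the t-value method.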

Homo sapiens [5] = organism: Homo sapiens; test: Bitter character at a concentration of 54 ppm (mean value)
Procedure, shortened: (§3)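 Trained human panel tasted aqueous solutions. Each judge reported whether there was an aftertaste and its character (sweet, bitter or bitter-sweet). The value is the percentage of judgments reporting a bitter aftertaste.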

Homo sapiens [6] = organism: Homo sapiens; test: Intensity calculated on a molar basis relative to a 0.25 M sucrose solution at a concentration of 54 ppm (mean value)
Procedure, shortened: (§4)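 Trained human judges tasted aqueous solutions of the test compound; compounds were first required to be ≥95 weight percent pure and free of mutagenicity (five Salmonella typhimurium strains, ± microsomal activation) and of single oral dose mouse toxicity. Molar intensity I_m = perceived intensity × (0.25 M sucrose / compound molar concentration). The mean is reported with 2S_m limits; outliers were rejected at 95% confidence by t-value.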

Homo sapiens [7] = organism: Homo sapiens; test: Sour character at a concentration of 54 ppm (mean value)
Homo sapiens [8] = organism: Homo sapiens; test: Number of taste judgments per compound
Homo sapiens [9] = organism: Homo sapiens; test: Sweet / Bitter character at a concentration of 54 ppm (mean value); 14/86
Homo sapiens [10] = organism: Homo sapiens; test: Salty character at a concentration of 54 ppm (mean value)
Homo sapiens [11] = organism: Homo sapiens; test: Other taste character at a concentration of 54 ppm (mean value)
Procedure, shortened: (§5)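 Trained human sensory panel (Swartz method) tasted dilute aqueous solutions of the compounds, which had to be ≥95 weight percent pure and free of mutagenicity and toxicity. Taste character is reported as the mean value with 2S_m limits. Data deviating excessively at the 95% confidence level were rejected by the t-value method.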

Homo sapiens [12] = organism: Homo sapiens; test: Percentage of judgments reporting an aftertaste at a concentration of 495 ppm and character thereof
Homo sapiens [13] = organism: Homo sapiens; test: Experimentally determined perceived intensity of compound at a concentration of 495 ppm (mean value); procedure, shortened: as §1
Homo sapiens [14] = organism: Homo sapiens; test: Sour character at a concentration of 250 ppm (mean value); procedure, shortened: as §5
Homo sapiens [15] = organism: Homo sapiens; test: Intensity calculated on a weight basis relative to an 85500 ppm sucrose solution at a concentration of 250 ppm (mean value); procedure, shortened: as §2
Homo sapiens [16] = organism: Homo sapiens; test: Bitter character at a concentration of 250 ppm (mean value); procedure, shortened: as §3
Homo sapiens [17] = organism: Homo sapiens; test: Experimentally determined perceived intensity of compound at a concentration of 250 ppm (mean value); procedure, shortened: as §1
Homo sapiens [18] = organism: Homo sapiens; test: Sweet / Bitter character at a concentration of 250 ppm (mean value); 94/6
Homo sapiens [19] = organism: Homo sapiens; test: Sweet character at a concentration of 250 ppm (mean value); procedure, shortened: as §5
Homo sapiens [20] = organism: Homo sapiens; test: Intensity calculated on a molar basis relative to a 0.25 M sucrose solution at a concentration of 250 ppm (mean value); procedure, shortened: as §4
Homo sapiens [21] = organism: Homo sapiens; test: Salty character at a concentration of 250 ppm (mean value); procedure, shortened: as §5
Homo sapiens [22] = organism: Homo sapiens; test: Other taste character at a concentration of 250 ppm (mean value); procedure, shortened: as §5
Homo sapiens [23] = organism: Homo sapiens; test: Percentage of judgments reporting an aftertaste at a concentration of 250 ppm and character thereof
Procedure, shortened: (§6)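 Trained judges tasted aqueous solutions of the compounds, which had to be ≥95 weight percent pure and to have passed mutagenicity and single oral dose toxicity screening. The value is the percentage of panel judgments reporting an aftertaste. Where given, its character is recorded as sweet, bitter or bitter-sweet.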

Homo sapiens [24] = organism: Homo sapiens; test: Sweet character at a concentration of 501 ppm (mean value)
Homo sapiens [25] = organism: Homo sapiens; test: Experimentally determined perceived intensity of compound at a concentration of 501 ppm (mean value); procedure, shortened: as §1
Homo sapiens [26] = organism: Homo sapiens; test: Percentage of judgments reporting an aftertaste at a concentration of 501 ppm and character thereof
Homo sapiens [27] = organism: Homo sapiens; test: Intensity calculated on a weight basis relative to an 85500 ppm sucrose solution at a concentration of 501 ppm (mean value); procedure, shortened: as §2
Homo sapiens [28] = organism: Homo sapiens; test: Bitter character at a concentration of 501 ppm (mean value); procedure, shortened: as §3
Homo sapiens [29] = organism: Homo sapiens; test: Sour character at a concentration of 501 ppm (mean value)
Homo sapiens [30] = organism: Homo sapiens; test: Sweet / Bitter character at a concentration of 501 ppm (mean value); 0/100
Homo sapiens [31] = organism: Homo sapiens; test: Intensity calculated on a molar basis relative to a 0.25 M sucrose solution at a concentration of 501 ppm (mean value); procedure, shortened: as §4
Homo sapiens [32] = organism: Homo sapiens; test: Salty character at a concentration of 501 ppm (mean value)
Homo sapiens [33] = organism: Homo sapiens; test: Other taste character at a concentration of 501 ppm (mean value); procedure, shortened: as §5
Homo sapiens [34] = organism: Homo sapiens; test: Intensity calculated on a weight basis relative to an 85500 ppm sucrose solution at a concentration of 248 ppm (mean value); procedure, shortened: as §2
Homo sapiens [35] = organism: Homo sapiens; test: Sour character at a concentration of 248 ppm (mean value)
Homo sapiens [36] = organism: Homo sapiens; test: Salty character at a concentration of 248 ppm (mean value)
Homo sapiens [37] = organism: Homo sapiens; test: Bitter character at a concentration of 248 ppm (mean value); procedure, shortened: as §3
Homo sapiens [38] = organism: Homo sapiens; test: Experimentally determined perceived intensity of compound at a concentration of 248 ppm (mean value); procedure, shortened: as §1
Homo sapiens [39] = organism: Homo sapiens; test: Sweet / Bitter character at a concentration of 248 ppm (mean value); 8/92
Homo sapiens [40] = organism: Homo sapiens; test: Sweet character at a concentration of 248 ppm (mean value)
Homo sapiens [41] = organism: Homo sapiens; test: Intensity calculated on a molar basis relative to a 0.25 M sucrose solution at a concentration of 248 ppm (mean value); procedure, shortened: as §4
Homo sapiens [42] = organism: Homo sapiens; test: Other taste character at a concentration of 248 ppm (mean value); procedure, shortened: as §5
Homo sapiens [43] = organism: Homo sapiens; test: Percentage of judgments reporting an aftertaste at a concentration of 248 ppm and character thereof; procedure, shortened: as §6
Homo sapiens [44] = organism: Homo sapiens; test: Intensity calculated on a weight basis relative to an 85500 ppm sucrose solution at a concentration of 2000 ppm (mean value); procedure, shortened: as §2
Homo sapiens [45] = organism: Homo sapiens; test: Bitter character at a concentration of 2000 ppm (mean value); procedure, shortened: as §3
Homo sapiens [46] = organism: Homo sapiens; test: Other taste character at a concentration of 2000 ppm (mean value)
Procedure, shortened: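 Trained human panel tasted aqueous solutions of each compound. Aftertaste is scored as the percentage of judgments reporting one, with its character coded sweet (s), bitter (b) or bitter-sweet (bs).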

Homo sapiens [47] = organism: Homo sapiens; test: Experimentally determined perceived intensity of compound at a concentration of 2000 ppm (mean value); procedure, shortened: as §1
Homo sapiens [48] = organism: Homo sapiens; test: Sweet / Bitter character at a concentration of 2000 ppm (mean value); 0/100
Homo sapiens [49] = organism: Homo sapiens; test: Percentage of judgments reporting an aftertaste at a concentration of 2000 ppm and character thereof; procedure, shortened: as §6
Homo sapiens [50] = organism: Homo sapiens; test: Sweet character at a concentration of 2000 ppm (mean value); procedure, shortened: as §5
Homo sapiens [51] = organism: Homo sapiens; test: Intensity calculated on a molar basis relative to a 0.25 M sucrose solution at a concentration of 2000 ppm (mean value); procedure, shortened: as §4
Homo sapiens [52] = organism: Homo sapiens; test: Salty character at a concentration of 2000 ppm (mean value); procedure, shortened: as §5
Homo sapiens [53] = organism: Homo sapiens; test: Sour character at a concentration of 2000 ppm (mean value); procedure, shortened: as §5

## COc1ccc(CC(=O)c2c(O)cc(O)cc2O)cc1O
Homo sapiens [1]
  Taste character: 11
Homo sapiens [2]
  IP: 0.11
Homo sapiens [3]
  Judgments: 0
Homo sapiens [4]
  IW: 170
Homo sapiens [5]
  Taste character: 70
Homo sapiens [6]
  IM: 150
Homo sapiens [7]
  Taste character: 0
Homo sapiens [8]
  Judgments: 12
Homo sapiens [9]
  Taste character: 14
Homo sapiens [10]
  Taste character: 0
Homo sapiens [11]
  Taste character: 19

## COc1ccc(CCC(=O)c2c(O)cc(OC(C(=O)[O-])C(=O)[O-])cc2O)cc1O.[Na+].[Na+]
Homo sapiens [12]
  Judgments: 0
Homo sapiens [13]
  IP: 0
Homo sapiens [8]
  Judgments: 1

## COc1ccc(CCC(=O)c2c(O)cc(OCCNS(=O)(=O)[O-])cc2O)cc1O.[K+]
Homo sapiens [14]
  Taste character: 0
Homo sapiens [15]
  IW: 350
Homo sapiens [16]
  Taste character: 6
Homo sapiens [17]
  IP: 1.03
Homo sapiens [8]
  Judgments: 12
Homo sapiens [18]
  Taste character: 94
Homo sapiens [19]
  Taste character: 89
Homo sapiens [20]
  IM: 480
Homo sapiens [21]
  Taste character: 0
Homo sapiens [22]
  Taste character: 5
Homo sapiens [23]
  Judgments: 100

## O=C([O-])COc1cc(O)c(C(=O)CCc2ccccc2)c(O)c1.[Na+]
Homo sapiens [24]
  Taste character: 0
Homo sapiens [25]
  IP: 0.91
Homo sapiens [26]
  Judgments: 100
Homo sapiens [27]
  IW: 160
Homo sapiens [28]
  Taste character: 79
Homo sapiens [29]
  Taste character: 0
Homo sapiens [8]
  Judgments: 12
Homo sapiens [30]
  Taste character: 0
Homo sapiens [31]
  IM: 150
Homo sapiens [32]
  Taste character: 0
Homo sapiens [33]
  Taste character: 21

## O=C([O-])COc1cc(O)c(C(=O)CCc2ccc(O)c(O)c2)c(O)c1.[Na+]
Homo sapiens [34]
  IW: 52
Homo sapiens [35]
  Taste character: 0
Homo sapiens [36]
  Taste character: 0
Homo sapiens [37]
  Taste character: 33
Homo sapiens [38]
  IP: 0.15
Homo sapiens [39]
  Taste character: 8
Homo sapiens [8]
  Judgments: 12
Homo sapiens [40]
  Taste character: 3
Homo sapiens [41]
  IM: 56
Homo sapiens [42]
  Taste character: 64
Homo sapiens [43]
  Judgments: 38

## CC(=O)c1c(O)cc(OCC(=O)[O-])cc1O.[Na+]
Homo sapiens [44]
  IW: 10
Homo sapiens [45]
  Taste character: 100
Homo sapiens [46]
  Taste character: 0
Homo sapiens [47]
  IP: 0.25
Homo sapiens [48]
  Taste character: 0
Homo sapiens [8]
  Judgments: 1
Homo sapiens [49]
  Judgments: 0
Homo sapiens [50]
  Taste character: 0
Homo sapiens [51]
  IM: 0
Homo sapiens [52]
  Taste character: 0
Homo sapiens [53]
  Taste character: 0
